In ChEMBL document CHEMBL4819122, “Novel 4-(piperazin-1-yl)quinolin-2(1H)-one bearing thiazoles with antiproliferative activity through VEGFR-2-TK inhibition” (Bioorg Med Chem, 2021):
Calls of active or inactive are those of the source. The calls are words filed in the database; no cut-off is given here.

Tests used:
[1] = system: UACC-62; assay: Cytotoxicity against human UACC-62 assessed as growth inhibition at 10 uM by NCI protocol relative to control; format: functional; settings: read-out: GI
Method in brief: (§1)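 Run by the NCI under its standard protocol: one dose of 10 μM against a sixty-line panel from nine human tumour tissues. Result given as percent growth inhibition of treated cells relative to untreated cells.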

[2] = system: OVCAR-8; assay: Cytotoxicity against human OVCAR-8 assessed as growth inhibition at 10 uM by NCI protocol relative to control; format: functional; settings: read-out: GI
Method in brief: (§2)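 Run by NCI as a single-dose screen at 10 μM across the sixty-cell-line panel, which covers nine human tumour tissue types. The read-out is percent growth inhibition of treated cells relative to untreated cells.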

[3] = system: HCT-116; assay: Cytotoxicity against human HCT-116 assessed as growth inhibition at 10 uM by NCI protocol relative to control; format: functional; settings: read-out: GI; method in brief: as §2
[4] = system: SF-539; assay: Cytotoxicity against human […] assessed as growth inhibition at 10 uM by NCI protocol relative to control; format: functional; settings: read-out: GI; method in brief: as §2
[5] = system: Hs-578T; assay: Cytotoxicity against human HS 578T assessed as growth inhibition at 10 uM by NCI protocol relative to control; format: functional; settings: read-out: GI; method in brief: as §2
[6] = system: RPMI-8226; assay: Cytotoxicity against human RPMI-8226 assessed as growth inhibition at 10 uM by NCI protocol relative to control; format: functional; settings: read-out: GI; method in brief: as §2
[7] = system: MDA-MB-231; assay: Cytotoxicity against human MDA-MB-231 assessed as growth inhibition at 10 uM by NCI protocol relative to control; format: functional; settings: read-out: GI; method in brief: as §2
[8] = system: SW-620; assay: Cytotoxicity against human SW-620 assessed as growth inhibition at 10 uM by NCI protocol relative to control; format: functional; settings: read-out: GI; method in brief: as §1
[9] = system: MCF7; assay: Cytotoxicity against human MCF7 assessed as growth inhibition at 10 uM by NCI protocol relative to control; format: functional; settings: read-out: GI; method in brief: as §2
[10] = system: ACHN; assay: Cytotoxicity against human ACHN assessed as growth inhibition at 10 uM by NCI protocol relative to control; format: functional; settings: read-out: GI; method in brief: as §2
[11] = system: CCRF-CEM; assay: Cytotoxicity against human CCRF-CEM assessed as growth inhibition at 10 uM by NCI protocol relative to control; format: functional; settings: read-out: GI; method in brief: as §2
[12] = system: OVCAR-4; assay: Cytotoxicity against human OVCAR-4 assessed as growth inhibition at 10 uM by NCI protocol relative to control; format: functional; settings: read-out: GI; method in brief: as §2
[13] = system: MOLT-4; assay: Cytotoxicity against human MOLT-4 assessed as growth inhibition at 10 uM by NCI protocol relative to control; format: functional; settings: read-out: GI; method in brief: as §2
[14] = system: MDA-MB-435; assay: Cytotoxicity against human MDA-MB-435 assessed as growth inhibition at 10 uM by NCI protocol relative to control; format: functional, cell-based; method in brief: as §2
[15] = system: T47D; assay: Induction of cell cycle arrest in human T47D cells assessed as increase in accumulation at G0/G1 phase after 24 hrs by propidium iodide/Annexin V staining based FACScan flow cytometry(reference value: 52.59%); format: functional
[16] = system: T47D; assay: Induction of cell cycle arrest in human T47D cells assessed as increase in accumulation at G2/M phase after 24 hrs by propidium iodide/Annexin V staining based FACScan flow cytometry(reference value: 12.79%); format: functional
[17] = system: HOP-62; assay: Cytotoxicity against human HOP-62 assessed as growth inhibition at 10 uM by NCI protocol relative to control; format: functional; settings: read-out: GI; method in brief: as §2
[18] = system: T47D; assay: Induction of apoptosis in human T47D cells assessed as necrotic cells after 24 hrs by Annexin V-FITC/propidium iodide staining based flow cytometric analysis (reference value: 1.74%); format: functional
[19] = system: T47D; assay: Induction of apoptosis in human T47D cells assessed as late apoptotic cells after 24 hrs by Annexin V-FITC/propidium iodide staining based flow cytometric analysis (reference value: 0.21 %); format: functional
[20] = system: T47D; assay: Induction of cell cycle arrest in human T47D cells assessed as increase in accumulation at pre G1 phase after 24 hrs by propidium iodide/Annexin V staining based FACScan flow cytometry(reference value: 2.61%); format: functional
[21] = system: SNB-19; assay: Cytotoxicity against human SNB-19 assessed as growth inhibition at 10 uM by NCI protocol relative to control; format: functional; settings: read-out: GI; method in brief: as §1
[22] = system: T47D; assay: Induction of cell cycle arrest in human T47D cells assessed as increase in accumulation at S phase after 24 hrs by propidium iodide/Annexin V staining based FACScan flow cytometry(reference value: 34.62%); format: functional
[23] = system: MCF10; assay: Cytotoxicity against human MCF10 cells assessed as reduction in cell viability after 3 hrs by MTT assay; settings: MCF10, 3 h
[24] = system: T47D; assay: Induction of apoptosis in human T47D cells assessed as early apoptotic cells after 24 hrs by Annexin V-FITC/propidium iodide staining based flow cytometric analysis (reference value: 0.66 %); format: functional
[25] = system: T47D; assay: Induction of apoptosis in human T47D cells assessed as total apoptotic cells after 24 hrs by Annexin V-FITC/propidium iodide staining based flow cytometric analysis (reference value: 2.61 %); format: functional

SMILES	inhibition of growth at 10 µM [1]	inhibition of growth at 10 µM [2]	inhibition of growth at 10 µM [3]	inhibition of growth at 10 µM [4]	inhibition of growth at 10 µM [5]	inhibition of growth at 10 µM [6]	inhibition of growth at 10 µM [7]	inhibition of growth at 10 µM [8]	inhibition of growth at 10 µM [9]	inhibition of growth at 10 µM [10]	inhibition of growth at 10 µM [11]	inhibition of growth at 10 µM [12]	inhibition of growth at 10 µM [13]	growth inhibition (GI) [14]	inhibition of growth at 10 µM [17]	inhibition of growth at 10 µM [21]	also measured
Cc1ccc(-c2csc(NC(=O)CN3CCN(c4cc(=O)[nH]c5ccc(F)cc45)CC3)n2)cc1	33.9%	23.2%	45.2%	32.7%	41.4%	51.1%	19%	37%	33.5%	44.1%	47%	30.6%	53.2%	inactive			
O=C(CN1CCN(c2cc(=O)n(-c3ccccc3)c3ccccc23)CC1)Nc1nc(-c2ccc(Cl)cc2)cs1	38.5%	40.6%	64.2%	23.9%		63.3%	25.3%	25.7%	79.9%	44.9%	49.3%	80.3%	71%	inactive	34.2%	36%	Activity [15]: 45.69%; Activity [16]: 4.95%; Activity [18]: 9.85%; Activity [19]: 11.21%; Activity [20]: 25.12%; Activity [22]: 49.36%; IC50 [23]: 64.6 µM; Activity [24]: 4.06%; Activity [25]: 25.12%
O=C(CN1CCN(c2cc(=O)[nH]c3ccc(F)cc23)CC1)Nc1nc(-c2ccc(Cl)cc2)cs1	32%	24%	48%	30.5%	33.5%	38.3%	16.6%	41.2%	39.7%	38.5%	33.3%	39.1%	52.8%	inactive		30.8%	
O=C(CN1CCN(c2cc(=O)n(-c3ccccc3)c3ccccc23)CC1)Nc1nc(-c2ccccc2)cs1	36.1%	30.2%	46.6%	22.9%	17.1%	53.8%	37.5%	31.4%	72.4%	36.2%	60.4%	76.7%	82.2%	inactive	33.5%	14.8%	
